Data on four compounds can be found in ChEMBL document CHEMBL3286172, “Exploring the role of 2-chloro-6-fluoro substitution in 2-alkylthio-6-benzyl-5-alkylpyrimidin-4(3H)-ones: effects in HIV-1-infected cells and in HIV-1 reverse transcriptase enzymes” (J Med Chem, 2014).

pEC50: −log10 of the molar value.

The test system of series [1] is Human immunodeficiency virus 1. Nature of the series: Fold resistance, ratio of EC50 for HIV-1 harboring NNTRI-resistant reverse transcriptase K103N mutant infected in human MT4 cells to EC50 for wild type HIV-1 NL4-3 infected in human MT4 cells. The series is classed as functional.
The subject of series [2] is Human immunodeficiency virus type 1 reverse transcriptase (Human immunodeficiency virus 1), Q72547 [K103N].
Series [3] in a line: Cytotoxicity against human MT4 cells assessed as induction of cell death by MTT method. The series is classed as cell-based. A digest of the protocol:
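Mock-infected MT-4 cells exposed to a range of drug concentrations. Viability read by MTT colorimetry at day 5. […] Top concentration was limited where compound precipitated in the culture medium. Means of at least two experiments.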

In series [4] the test system is Human immunodeficiency virus 1. The experiment in a line: Fold resistance, ratio of EC50 for HIV-1 harboring NNTRI-resistant reverse transcriptase Y181C mutant infected in human MT4 cells to EC50 for wild type HIV-1 NL4-3 infected in human MT4 cells. The series is classed as functional. A digest of the protocol: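 MT-4 cells infected with HIV-1 mutant (K103N or Y181C) or wild-type NL4-3, with drug present. […] Fold resistance is the mutant EC50 divided by the wild-type NL4-3 EC50. EC50 values are means of at least two experiments.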

For series [5], the system named is Human immunodeficiency virus 1. The experiment in a line: Fold resistance, ratio of ID50 for HIV-1 recombinant NNTRI-resistant reverse transcriptase Y181I mutant to ID50 for wild type HIV-1 recombinant reverse transcriptase. The method, boiled down:
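RNA-dependent DNA polymerase activity with 0.5 µg poly(rA)/oligo(dT)10:1 (0.3 µM 3'-OH ends), 10 µM [3H]-dTTP and 8% final DMSO. Incorporation was sampled at 2-min intervals. ID50 came from fitting to a fully non-competitive model. Means of at least three experiments.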

For series [6], the system named is Human immunodeficiency virus type 1 reverse transcriptase (Human immunodeficiency virus 1), Q72547 [L100I].
Series [7] addresses Human immunodeficiency virus type 1 reverse transcriptase (Human immunodeficiency virus 1) (UniProt Q72547).
The subject of series [8] is Human immunodeficiency virus 1. The experiment in a line: Antiviral activity against HIV-1 harboring NNTRI-resistant reverse transcriptase Y188L mutant infected in human MT4 cells assessed as inhibition of virus-induced cytopathic effect by MTT method. It counts as functional, organism-based. The settings on record: Human immunodeficiency virus 1, MT4. A digest of the protocol:
(§1)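 MT-4 lymphoid cells infected with HIV-1 carrying RT K103N, Y181C or Y188L, with a range of drug concentrations present. Viable cells counted by MTT colorimetric assay at day 5 post-infection. […] Highest concentration tested was limited by precipitation in culture medium. Means of at least two experiments.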

The test system of series [9] is Human immunodeficiency virus 1. The experiment in a line: Fold resistance, ratio of ID50 for HIV-1 recombinant NNTRI-resistant reverse transcriptase K103N mutant to ID50 for wild type HIV-1 recombinant reverse transcriptase. The method, boiled down: (§2)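 Recombinant wt or mutant HIV-1 RT, purified to >95%, at 2-4 nM. RNA-dependent DNA polymerase activity with 0.5 µg poly(rA)/oligo(dT)10:1 (0.3 µM 3'-OH ends), 10 µM [3H]-dTTP and 8% final DMSO. Incorporation was sampled at 2-min intervals. ID50 came from fitting to a fully non-competitive model. Ratio is ID50 mutant/ID50 wt. Means of at least three experiments.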

A short description of series [10]: Selectivity index, ratio of CC50 for human MT4 cells to EC50 for wild type HIV-1 NL4-3 infected in human MT4 cells. The following applies: read-out: Ratio CC50/EC50. The series is classed as toxicity, cell-based. The method, boiled down: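 Ratio of CC50 to EC50, both from MTT readings in MT-4 cells at day 5. CC50 was taken in mock-infected cells and EC50 in cells infected with wild-type NL4-3. Values are means of at least two experiments.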

The subject of series [11] is Human immunodeficiency virus type 1 reverse transcriptase (Human immunodeficiency virus 1), Q72547 [Y181I].
In series [12] the test system is Human immunodeficiency virus 1. The experiment in a line: Fold resistance, ratio of ID50 for HIV-1 recombinant NNTRI-resistant reverse transcriptase L100I mutant to ID50 for wild type HIV-1 recombinant reverse transcriptase. The method, boiled down:
as §2

The test system of series [13] is Human immunodeficiency virus 1. Nature of the series: Antiviral activity against HIV-1 harboring NNTRI-resistant reverse transcriptase Y181C mutant infected in human MT4 cells assessed as inhibition of virus-induced cytopathic effect by MTT method. It counts as functional, organism-based. The settings on record: Human immunodeficiency virus 1, MT4. A digest of the protocol: as §1
On the technique in general: Damage to the host cells serves as the signal in cytopathic effect assays.

Series [14] deals with Human immunodeficiency virus 1. Nature of the series: Antiviral activity against HIV-1 harboring NNTRI-resistant reverse transcriptase K103N mutant infected in human MT4 cells assessed as inhibition of virus-induced cytopathic effect by MTT method. It counts as functional, organism-based. The settings on record: Human immunodeficiency virus 1, MT4.
Series [15] has as its system Human immunodeficiency virus 1. Nature of the series: Ratio of efavirenz EC50 to compound EC50 for wild type HIV-1 NL4-3 infected in human MT4 cells. It counts as functional.
Series [16] concerns Human immunodeficiency virus 1. The experiment in a line: Antiviral activity against wild type HIV-1 NL4-3 infected in human MT4 cells assessed as inhibition of virus-induced cytopathic effect by MTT method. The series is classed as functional, organism-based. The settings on record: Human immunodeficiency virus 1, NL4-3, MT4. A digest of the protocol: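 MT-4 lymphoid cells infected with wild-type HIV-1 NL4-3 while exposed to a range of drug concentrations. Viable cells counted by tetrazolium (MTT) colorimetry at day 5 post-infection. Means of at least two experiments.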

Series [17] concerns Human immunodeficiency virus 1. The experiment in a line: Fold resistance, ratio of EC50 for HIV-1 harboring NNTRI-resistant reverse transcriptase Y188L mutant infected in human MT4 cells to EC50 for wild type HIV-1 NL4-3 infected in human MT4 cells. The series is classed as functional. The method, boiled down:
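HIV-1 NL4-3 (wt) or Y188L mutant infection of MT-4 cells across a range of drug concentrations. Viable cells were counted by MTT at day 5 post-infection. […] Fold resistance is mutant EC50 over wt EC50. Means of at least two experiments.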

Usually CC50 stands for the concentration giving 50% cytotoxicity. Broadly, the pEC50 is the negative decadic logarithm of the EC50, by convention in mol/L. In the case of `Cc1c(C(C)c2c(F)cccc2F)nc(SC2CCCC2)[nH]c1=O` (racemic), the “Ratio EC50” value in series [1] stood at 230; in series [4], 100. The ID50 in series [2] is 30 nM; in series [6], 300 nM; in series [7] it was 5 nM; in [11] it was 900 nM. The CC50 in [3] was > 3000 nM. The Ratio was found to be 180 in [5], 6 in series [9] and 60 in [12]. For the same compound, the results for the pEC50 in [8] and in series [13] were < 5.52 and 7.00, respectively. In series [10], the selectivity ratio was > 3000.

For the compound `CCCSc1nc(C(C)c2c(F)cccc2Cl)c(C)c(=O)[nH]1` (racemic), the “Ratio EC50” value in series [1] was found to be 7000; in series [4], 5200; in series [15] it was 140. For the same compound, the ID50 was found to be 1500 nM in series [2], 90 nM in series [6] and 0.9 nM in series [7]. For the same compound, the CC50 in [3] was > 1500 nM. The negative logarithm of the EC50 (pEC50) is 6.46 in series [14], < 5.82 in [8], 10.30 in series [16] and 6.59 in series [13]. For the same compound, the selectivity ratio in [10] was > 30000.

Take `CCCCSc1nc(C(C)c2c(F)cccc2Cl)c(C)c(=O)[nH]1` (racemic): the results for the “Ratio EC50” value in series [1], in series [4] and in series [15] were 2200, 2067 and 23, respectively. Also, the ID50 was 930 nM in series [2], 156 nM in series [6] and 3 nM in series [7]. Further, in [3], the CC50 is > 1500 nM. Moreover, the negative logarithm of the EC50 (pEC50) is 6.18 in series [14], < 5.82 in series [8], 9.52 in series [16] and 6.21 in series [13]. In addition, the values for the Ratio in [5], in series [9] and in [12] were 20000, 310 and 52, respectively. The selectivity ratio in series [10] was > 5000.

Turning to `Cc1c(C(C)c2c(F)cccc2Cl)nc(SC2CCCC2)[nH]c1=O` (racemic), the “Ratio EC50” value worked out at 3100 in series [1], 96667 in series [17], 7667 in series [4] and 230 in [15]. Further, the ID50 in series [2] amounted to 1300 nM; in [6] it was 120 nM; in series [7], 11 nM. For the same compound, the CC50 in series [3] was > 15000 nM. Besides, the negative-log EC50 (pEC50) in series [14] is 7.03; in series [8] it was 5.54; in series [16], 10.52; in [13], 6.64. The selectivity ratio in series [10] was > 500000.
